According to ChEMBL document CHEMBL3244142, “Antifungal properties of 2-bromo-3-fluorosuccinic acid esters and related compounds” (1977):
≈ marks a conversion by molar mass, not a printed value. Where a name gives a salt, the structure may show the parent alone. Calls of active or inactive are those of the source. The calls are words filed in the database; no cut-off is given here.

Key:
[1] = test system: Trichophyton mentagrophytes; assay: Antifungal activity against Trichophyton mentagrophytes ATCC 9129 at pH 5.6 after 5 days in presence of 10% beef serum; type: functional; conditions: Trichophyton mentagrophytes, ATCC 9129, 120 h; read-out: MIC
In short: (§1)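 Agar-dilution MIC in Sabouraud dextrose agar at pH 5.6 or 7.0, with or without 10% beef serum. Plates were incubated at 28 °C for 5 days. MIC is the lowest concentration (µg/mL) giving 100% inhibition. Steps were 1 µg/mL up to 10, 2 µg/mL from 10–20, and 10 µg/mL from 20–100; 100 µg/mL was the top level, and no inhibition there is scored as >100.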

Candida albicans [2] = assay: Antifungal activity against Candida albicans ATCC 10231 at pH 5.6 after 20 h in absence of 10% beef serum; conditions: ATCC 10231, 20 h
[3] = test system: Trichophyton mentagrophytes; assay: Antifungal activity against Trichophyton mentagrophytes ATCC 9129 at pH 7 after 5 days in absence of 10% beef serum; type: functional; conditions: Trichophyton mentagrophytes, ATCC 9129, 120 h; read-out: MIC; in short: as §1
Aspergillus niger [4] = assay: Antifungal activity against Aspergillus niger ATCC 1004 at pH 5.6 after 5 days in presence of 10% beef serum; type: functional; conditions: Aspergillus niger, ATCC 1004, 120 h; read-out: MIC; in short: as §1
Candida albicans [5] = assay: Antifungal activity against Candida albicans ATCC 10231 at pH 7 after 20 h in absence of 10% beef serum; conditions: ATCC 10231, 20 h
[6] = test system: Trichophyton mentagrophytes; assay: Antifungal activity against Trichophyton mentagrophytes ATCC 9129 at pH 5.6 after 5 days in absence of 10% beef serum; type: functional; conditions: Trichophyton mentagrophytes, ATCC 9129, 120 h; read-out: MIC; in short: as §1
Aspergillus niger [7] = assay: Antifungal activity against Aspergillus niger ATCC 1004 at pH 5.6 after 5 days in absence of 10% beef serum; type: functional; conditions: Aspergillus niger, ATCC 1004, 120 h; read-out: MIC; in short: as §1
Mucor mucedo [8] = assay: Antifungal activity against Mucor mucedo ATCC 7941 at pH 5.6 after 20 h in absence of 10% beef serum; conditions: ATCC 7941, 20 h
Mucor mucedo [9] = assay: Antifungal activity against Mucor mucedo ATCC 7941 at pH 7 after 20 h in absence of 10% beef serum; conditions: ATCC 7941, 20 h
[10] = test system: Trichophyton mentagrophytes; assay: Antifungal activity against Trichophyton mentagrophytes ATCC 9129 at pH 7 after 5 days in presence of 10% beef serum; type: functional; conditions: Trichophyton mentagrophytes, ATCC 9129, 120 h; read-out: MIC; in short: as §1
Candida albicans [11] = assay: Antifungal activity against Candida albicans ATCC 10231 at pH 5.6 after 20 h in presence of 10% beef serum; conditions: ATCC 10231, 20 h
Aspergillus niger [12] = assay: Antifungal activity against Aspergillus niger ATCC 1004 at pH 7 after 5 days in absence of 10% beef serum; type: functional; conditions: Aspergillus niger, ATCC 1004, 120 h; read-out: MIC; in short: as §1
Aspergillus niger [13] = assay: Antifungal activity against Aspergillus niger ATCC 1004 at pH 7 after 5 days in presence of 10% beef serum; type: functional; conditions: Aspergillus niger, ATCC 1004, 120 h; read-out: MIC; in short: as §1
Candida albicans [14] = assay: Antifungal activity against Candida albicans ATCC 10231 at pH 7 after 20 h in presence of 10% beef serum; conditions: ATCC 10231, 20 h
Mucor mucedo [15] = assay: Antifungal activity against Mucor mucedo ATCC 7941 at pH 7 after 20 h in presence of 10% beef serum; conditions: ATCC 7941, 20 h
Mucor mucedo [16] = assay: Antifungal activity against Mucor mucedo ATCC 7941 at pH 5.6 after 20 h in presence of 10% beef serum; conditions: ATCC 7941, 20 h
Aspergillus niger [17] = assay: Antifungal activity against Aspergillus niger ATCC 1004 at <100 ug/ml at pH 7 after 5 days in presence of 10% beef serum; type: functional, organism-based; in short: as §1
Candida albicans [18] = assay: Antifungal activity against Candida albicans ATCC 10231 at <100 ug/ml at pH 5.6 after 20 h in absence of 10% beef serum
Candida albicans [19] = assay: Antifungal activity against Candida albicans ATCC 10231 at <100 ug/ml at pH 7 after 20 h in absence of 10% beef serum
[20] = test system: Trichophyton mentagrophytes; assay: Antifungal activity against Trichophyton mentagrophytes ATCC 9129 at <100 ug/ml at pH 5.6 after 5 days in presence of 10% beef serum; type: functional, organism-based; in short: as §1
[21] = test system: Trichophyton mentagrophytes; assay: Antifungal activity against Trichophyton mentagrophytes ATCC 9129 at <100 ug/ml at pH 7 after 5 days in presence of 10% beef serum; type: functional, organism-based; in short: as §1
Candida albicans [22] = assay: Antifungal activity against Candida albicans ATCC 10231 at <100 ug/ml at pH 7 after 20 h in presence of 10% beef serum
Aspergillus niger [23] = assay: Antifungal activity against Aspergillus niger ATCC 1004 at <100 ug/ml at pH 7 after 5 days in absence of 10% beef serum; type: functional, organism-based; in short: as §1
Aspergillus niger [24] = assay: Antifungal activity against Aspergillus niger ATCC 1004 at <100 ug/ml at pH 5.6 after 5 days in presence of 10% beef serum; type: functional, organism-based; in short: as §1
Mucor mucedo [25] = assay: Antifungal activity against Mucor mucedo ATCC 7941 at <100 ug/ml at pH 7 after 20 h in presence of 10% beef serum
Mucor mucedo [26] = assay: Antifungal activity against Mucor mucedo ATCC 7941 at <100 ug/ml at pH 5.6 after 20 h in absence of 10% beef serum
Mucor mucedo [27] = assay: Antifungal activity against Mucor mucedo ATCC 7941 at <100 ug/ml at pH 7 after 20 h in absence of 10% beef serum
Mucor mucedo [28] = assay: Antifungal activity against Mucor mucedo ATCC 7941 at <100 ug/ml at pH 5.6 after 20 h in presence of 10% beef serum
Aspergillus niger [29] = assay: Antifungal activity against Aspergillus niger ATCC 1004 at <100 ug/ml at pH 5.6 after 5 days in absence of 10% beef serum; type: functional, organism-based; in short: as §1
Candida albicans [30] = assay: Antifungal activity against Candida albicans ATCC 10231 at <100 ug/ml at pH 5.6 after 20 h in presence of 10% beef serum

| SMILES | MIC [1] [µg/mL] | MIC (Candida albicans [2]) [µg/mL] | MIC [3] [µg/mL] | MIC (Aspergillus niger [4]) [µg/mL] | MIC (Candida albicans [5]) [µg/mL] | MIC [6] [µg/mL] | MIC (Aspergillus niger [7]) [µg/mL] | MIC (Mucor mucedo [8]) [µg/mL] | MIC (Mucor mucedo [9]) [µg/mL] | MIC [10] [µg/mL] | MIC (Candida albicans [11]) [µg/mL] | MIC (Aspergillus niger [12]) [µg/mL] | MIC (Aspergillus niger [13]) [µg/mL] | MIC (Candida albicans [14]) [µg/mL] | MIC (Mucor mucedo [15]) [µg/mL] | MIC (Mucor mucedo [16]) [µg/mL] | inhibition (Aspergillus niger [17]) | inhibition (Aspergillus niger [23]) | inhibition (Aspergillus niger [24]) | inhibition (Aspergillus niger [29]) | other results |
| --- | --- | --- | --- | --- | --- | --- | --- | --- | --- | --- | --- | --- | --- | --- | --- | --- | --- | --- | --- | --- | --- |
| COC(=O)/C=C(\F)C(=O)OC | 4 | 4 (≈ 24.7 µM) | 8 (≈ 49.3 µM) | 50 | 20 (≈ 123 µM) | < 1 | 20 (≈ 123 µM) | < 1 | 4 (≈ 24.7 µM) | 40 | 6 | 60 (≈ 370 µM) |  | 40 | 6 | 2 | inactive |  |  |  |  |
| CCCCCOC(=O)/C=C/C(=O)OCCCCC |  |  | 50 (≈ 195 µM) |  |  | 16 (≈ 62.4 µM) |  |  |  |  |  |  |  |  |  |  | inactive | inactive | inactive | inactive | inhibition (Candida albicans [18]): inactive; inhibition (Candida albicans [19]): inactive; inhibition [20]: inactive; inhibition [21]: inactive; inhibition (Candida albicans [22]): inactive; inhibition (Mucor mucedo [25]): inactive; inhibition (Mucor mucedo [26]): inactive; inhibition (Mucor mucedo [27]): inactive; inhibition (Mucor mucedo [28]): inactive; inhibition (Candida albicans [30]): inactive |
| COC(=O)/C=C/C(=O)OC [DIMETHYL FUMARATE] | 16 | 60 | 20 |  | 90 | 8 |  | 18 | 40 | 30 | 60 |  |  | 90 | 50 | 30 | inactive | inactive | inactive | inactive |  |

Compounds with a lower MIC [3], results first:

| MIC [1] [µg/mL] | MIC (Candida albicans [2]) [µg/mL] | MIC [3] [µg/mL] | MIC (Aspergillus niger [4]) [µg/mL] | MIC (Candida albicans [5]) [µg/mL] | MIC [6] [µg/mL] | MIC (Aspergillus niger [7]) [µg/mL] | MIC (Mucor mucedo [8]) [µg/mL] | MIC (Mucor mucedo [9]) [µg/mL] | MIC [10] [µg/mL] | MIC (Candida albicans [11]) [µg/mL] | MIC (Aspergillus niger [12]) [µg/mL] | MIC (Aspergillus niger [13]) [µg/mL] | MIC (Candida albicans [14]) [µg/mL] | MIC (Mucor mucedo [15]) [µg/mL] | MIC (Mucor mucedo [16]) [µg/mL] | SMILES | inhibition (Aspergillus niger [17]) | inhibition (Aspergillus niger [23]) | inhibition (Aspergillus niger [24]) | inhibition (Aspergillus niger [29]) | other results |
| --- | --- | --- | --- | --- | --- | --- | --- | --- | --- | --- | --- | --- | --- | --- | --- | --- | --- | --- | --- | --- | --- |
| 5 | 4 (≈ 14.8 µM) | 3 (≈ 11.1 µM) | 12 | 12 (≈ 44.3 µM) | 2 (≈ 7.38 µM) | 12 (≈ 44.3 µM) | 4 (≈ 14.8 µM) | 6 (≈ 22.1 µM) | 6 | 6 | 30 (≈ 111 µM) | 40 | 16 | 7 | 5 | CCOC(=O)[C@@H](F)[C@@H](Br)C(=O)OCC (relative stereo) |  |  |  |  |  |
| < 1 | < 1 | 3 (≈ 2.7 µM) | 5 | < 1 | < 1 | 2 (≈ 1.8 µM) | < 1 | < 1 | 9 | < 1 | 8 (≈ 7.21 µM) | 10 | 2 | 2 | < 1 | CC1/C=C/C=C/C=C/C=C/C=C/C=C/C=C/C(OC2O[C@H](C)[C@@H](O)[C@H](N)[C@@H]2O)CC(O)C(C(=O)O)C(O)CC(=O)CC(O)CC(O)CC(O)CC(=O)CCCC(=O)CC(=O)OC1C(C)CC(C)C(O)CC(=O)c1ccc(N)cc1 (stereo partly specified) |  |  |  |  |  |
| 5 | 90 (≈ 404 µM) | 7 (≈ 31.4 µM) |  | 90 (≈ 404 µM) | 4 (≈ 17.9 µM) |  | 10 (≈ 44.8 µM) | 40 (≈ 179 µM) | 14 | 80 |  |  | 90 | 40 | 40 | COC(=O)/C=C(/Br)C(=O)OC | inactive | inactive | inactive | inactive |  |
